This note sets out measurements from ChEMBL document CHEMBL1268844, “Synthesis of novel 3-amino and 29-hydroxamic acid derivatives of glycyrrhetinic acid as selective 11β-hydroxysteroid dehydrogenase 2 inhibitors” (Bioorg Med Chem, 2010).

The structures appear in SMILES notation. pIC50: −log10 of the molar value.

Assay [1] addresses T1, 11-beta-hydroxysteroid dehydrogenase type 2 (Homo sapiens) (UniProt P80365).
T1 sequence (whole entry): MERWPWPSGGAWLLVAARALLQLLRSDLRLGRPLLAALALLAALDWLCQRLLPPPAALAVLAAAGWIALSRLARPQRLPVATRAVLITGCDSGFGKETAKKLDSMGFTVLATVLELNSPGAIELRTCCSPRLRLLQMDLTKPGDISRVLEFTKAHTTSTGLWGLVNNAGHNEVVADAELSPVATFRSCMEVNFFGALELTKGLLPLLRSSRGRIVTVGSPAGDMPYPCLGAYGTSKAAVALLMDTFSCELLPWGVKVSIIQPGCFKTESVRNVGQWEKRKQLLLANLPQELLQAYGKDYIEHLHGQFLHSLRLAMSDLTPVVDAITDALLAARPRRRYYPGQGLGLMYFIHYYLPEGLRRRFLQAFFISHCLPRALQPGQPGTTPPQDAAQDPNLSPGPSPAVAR
Put plainly: Inhibition of human recombinant 11beta-HSD2 expressed in HEK293 cells assessed as residual conversion of [1,2,6,7-3H]-cortisol to cortisone at 0.2 uM by scintillation counting. Format: cell-based. Summed up: (§1)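 HEK-293 cells transfected with pcDNA3 encoding human enzyme carrying C-terminal FLAG tag. Compounds diluted from DMSO stocks, used immediately, screened at final 200 nM. Reactions stopped with methanol containing 2 mM unlabeled cortisone and cortisol. Steroids separated by TLC, then scintillation counting; readout is residual substrate conversion.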

Assay [2] concerns the target T2, 11-beta-hydroxysteroid dehydrogenase 1 (Homo sapiens, UniProt P28845). The assay is described as follows: Inhibition of human recombinant 11beta-HSD1 expressed in HEK293 cells assessed as residual conversion of [1,2-3H]-cortisone to cortisol at 0.2 uM by scintillation counting. The assay is classed as cell-based. Summed up:
as §1
Target sequence in this assay (P28845 whole entry, looked up): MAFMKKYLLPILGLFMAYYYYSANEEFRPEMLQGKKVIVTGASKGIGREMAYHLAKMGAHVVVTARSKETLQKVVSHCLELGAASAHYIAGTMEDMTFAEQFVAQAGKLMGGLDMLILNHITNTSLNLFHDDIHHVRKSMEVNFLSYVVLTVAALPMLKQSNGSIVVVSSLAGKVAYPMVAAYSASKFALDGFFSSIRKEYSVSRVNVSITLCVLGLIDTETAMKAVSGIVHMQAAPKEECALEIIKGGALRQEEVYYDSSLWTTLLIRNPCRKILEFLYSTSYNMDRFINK

Assay [3] addresses T2, 11-beta-hydroxysteroid dehydrogenase 1. The assay is described as follows: Inhibition of human recombinant 11beta-HSD1 expressed in HEK293 cells assessed as conversion of [1,2-3H]-cortisone to cortisol by scintillation counting. Format: cell-based.
Target sequence in this assay (P28845 whole entry): as the sequence (P28845 whole entry, looked up) above
Assay [4] has as its target T3, 11-beta-hydroxysteroid dehydrogenase type 2 (Homo sapiens, UniProt P80365).
T3 sequence (P80365 whole entry): T1 sequence (whole entry)
Put plainly: Inhibition of human recombinant 11beta-HSD2 expressed in HEK293 cells assessed as conversion of [1,2,6,7-3H]-cortisol to cortisone by scintillation counting. Format: cell-based.

The nature of assay [5]: Selectivity ratio of IC50 for human recombinant 11beta-HSD2 to IC50 for human recombinant 11beta-HSD1.

In the case of `CC1(C)[C@H](NS(=O)(=O)C(F)(F)F)CC[C@]2(C)[C@H]3C(=O)C=C4[C@@H]5C[C@@](C)(C(=O)O)CC[C@]5(C)CC[C@@]4(C)[C@]3(C)CC[C@@H]12`, the Activity turned out to be 50% in assay [1] and 99% in assay [2].
The matching figures for `CC1(C)[C@@H](NS(=O)(=O)C(F)(F)F)CC[C@]2(C)[C@H]3C(=O)C=C4[C@@H]5C[C@@](C)(C(=O)O)CC[C@]5(C)CC[C@@]4(C)[C@]3(C)CC[C@@H]12`: 22% and 87%.
For `CC(=O)N[C@H]1CC[C@]2(C)[C@H]3C(=O)C=C4[C@@H]5C[C@@](C)(C(=O)N(C)O)CC[C@]5(C)CC[C@@]4(C)[C@]3(C)CC[C@H]2C1(C)C` the same measures were 4% and 72%.
By pIC50 is commonly meant the negative decadic logarithm of the IC50, by convention in mol/L. On to `CO/N=C1\CC[C@]2(C)[C@H]3C(=O)C=C4[C@@H]5C[C@@](C)(C(=O)O)CC[C@]5(C)CC[C@@]4(C)[C@]3(C)CC[C@H]2C1(C)C`, for which, in assay [3], the pIC50 was 5.82.
Take `C=CCONC(=O)[C@@]1(C)CC[C@]2(C)CC[C@]3(C)C(=CC(=O)[C@@H]4[C@@]5(C)CC[C@H](OC(C)=O)C(C)(C)[C@@H]5CC[C@]43C)[C@@H]2C1`: the figures for the Activity in assay [1] and in assay [2] were 84% and 99%, respectively.
In the case of `CC1(C)C(=O)CC[C@]2(C)[C@H]3C(=O)C=C4[C@@H]5C[C@@](C)(C(=O)O)CC[C@]5(C)CC[C@@]4(C)[C@]3(C)CC[C@@H]12`, the pIC50 in assay [3] is 6.21.
`CN(O)C(=O)[C@@]1(C)CC[C@]2(C)CC[C@]3(C)C(=CC(=O)[C@@H]4[C@@]5(C)CC[C@@H](NS(=O)(=O)C(F)(F)F)C(C)(C)[C@@H]5CC[C@]43C)[C@@H]2C1`: the Activity in assay [1] was determined as 82%; in assay [2], 88%.
Turning to `CC1(C)[C@@H](O)CC[C@]2(C)[C@H]3C(=O)C=C4[C@@H]5C[C@@](C)(C(=O)NO)CC[C@]5(C)CC[C@@]4(C)[C@]3(C)CC[C@@H]12`, in assay [3], the pIC50 was 5.94.
Regarding `CN(O)C(=O)[C@@]1(C)CC[C@]2(C)CC[C@]3(C)C(=CC(=O)[C@@H]4[C@@]5(C)CC[C@H](O)C(C)(C)[C@@H]5CC[C@]43C)[C@@H]2C1`, the Activity in assay [1] stood at 7%; in assay [2], 71%.
Regarding `CC(=O)N[C@H]1CC[C@]2(C)[C@H]3C(=O)C=C4[C@@H]5C[C@@](C)(C(=O)O)CC[C@]5(C)CC[C@@]4(C)[C@]3(C)CC[C@H]2C1(C)C`, the values for the pIC50 in assay [4] and in assay [3] were 6.34 and 6.08, respectively.
Regarding `CON[C@@H]1CC[C@]2(C)[C@H]3C(=O)C=C4[C@@H]5C[C@@](C)(C(=O)O)CC[C@]5(C)CC[C@@]4(C)[C@]3(C)CC[C@H]2C1(C)C`, the Activity in assay [1] was found to be 5%; in assay [2], 43%. The results for the pIC50 in assay [4] and in assay [3] were 8.31 and 7.21, respectively.
As for `CC1(C)[C@H](NS(C)(=O)=O)CC[C@]2(C)[C@H]3C(=O)C=C4[C@@H]5C[C@@](C)(C(=O)O)CC[C@]5(C)CC[C@@]4(C)[C@]3(C)CC[C@@H]12`, the values for the Activity in assay [1] and in assay [2] were 4% and 32%, respectively.
Consider `CON(C)C(=O)[C@@]1(C)CC[C@]2(C)CC[C@]3(C)C(=CC(=O)[C@@H]4[C@@]5(C)CC[C@H](OC(C)=O)C(C)(C)[C@@H]5CC[C@]43C)[C@@H]2C1`, for which the figures for the Activity in assay [1] and in assay [2] were 72% and 95%, respectively.
As for `CN(O)C(=O)[C@@]1(C)CC[C@]2(C)CC[C@]3(C)C(=CC(=O)[C@@H]4[C@@]5(C)CC[C@H](NS(=O)(=O)C(F)(F)F)C(C)(C)[C@@H]5CC[C@]43C)[C@@H]2C1`, the results for the Activity in assay [1] and in assay [2] were 44% and 71%, respectively.
Regarding `CC1(C)[C@@H](NS(C)(=O)=O)CC[C@]2(C)[C@H]3C(=O)C=C4[C@@H]5C[C@@](C)(C(=O)O)CC[C@]5(C)CC[C@@]4(C)[C@]3(C)CC[C@@H]12`, the Activity in assay [1] turned out to be 4%; in assay [2] it was 58%.
Regarding `CON[C@H]1CC[C@]2(C)[C@H]3C(=O)C=C4[C@@H]5C[C@@](C)(C(=O)O)CC[C@]5(C)CC[C@@]4(C)[C@]3(C)CC[C@H]2C1(C)C`, the figures for the Activity in assay [1] and in assay [2] were 2% and 33%, respectively. The pIC50 in assay [4] is 7.84; in assay [3], 7.37.
In the case of `CONC(=O)[C@@]1(C)CC[C@]2(C)CC[C@]3(C)C(=CC(=O)[C@@H]4[C@@]5(C)CC[C@H](O)C(C)(C)[C@@H]5CC[C@]43C)[C@@H]2C1`, the pIC50 is 5.67 in assay [4] and 6.03 in assay [3]. In addition, the Ratio in assay [5] stood at 0.4.
With `CC(=O)O[C@H]1CC[C@]2(C)[C@H]3C(=O)C=C4[C@@H]5C[C@@](C)(C(=O)N(O)C(C)(C)C)CC[C@]5(C)CC[C@@]4(C)[C@]3(C)CC[C@H]2C1(C)C`, the Activity in assay [1] turned out to be 85%; in assay [2], 86%.
As for `CC(=O)O[C@H]1CC[C@]2(C)[C@H]3C(=O)C=C4[C@@H]5C[C@@](C)(C(=O)NO)CC[C@]5(C)CC[C@@]4(C)[C@]3(C)CC[C@H]2C1(C)C`, the pIC50 in assay [3] is 6.20.
Take `CON[C@H]1CC[C@]2(C)[C@H]3C(=O)C=C4[C@@H]5C[C@@](C)(C(=O)N(C)O)CC[C@]5(C)CC[C@@]4(C)[C@]3(C)CC[C@H]2C1(C)C`: the Activity came out at 30% in assay [1] and 93% in assay [2].
